Experimental data: the RNAGym collection of RNA variant scans (doi:10.1126/science.aae0568)
This sample holds only a part of the variants without activity.

B1: tRNA (parent)
chain: GUUCCGUUGGCGUAAUGGUAACGCGUCUCCCUCCUAAGGAGAAGACUGCGGGUUCGAGUCCCGUACGGAACG

Variants of: B1
Test: yeast fitness relative to wild type (ratio to wild type); higher = fitter; tRNA-Arg(CCU), competitive growth, 37 C, YPD
In short: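 Start and end populations of a pooled competition were compared by 100-nucleotide paired-end sequencing of gene amplicons. The Saccharomyces cerevisiae strains carried tRNA-Arg(CCU) gene variants at the native genomic locus, synthesised with a 3% per-site mutation rate at 69 sites, and competed in YPD at 37°C for 24 hours in six parallel replicates. Darwinian fitness relative to wild type was based on the change in genotype frequencies. Genotypes required ≥ 100 starting reads, and estimates < 0.5 were set to 0.5.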

Point of comparison: C22A U32C, yeast fitness 0.869. Against it:
- A21U U32C C49U A57C — lower, 0.595
- A21U G25A G56U — lower, ≤ 0.5
- A21G G23A C27G A37U G44A C49U G63C — lower, ≤ 0.5
- C22A A37U — lower, 0.578
- C22A C30G C34G — lower, ≤ 0.5
- A21U C33U G50A — lower, 0.621
- A21U C49A C62G G68U — lower, 0.626
- C22A C31G A37G G38C A43G G58C — lower, 0.532
- A21U G23C — lower, 0.579
- C22A C66G — lower, 0.714
- A21U C29A C30U C62G U64A — lower, ≤ 0.5
- A21G U32C C34G — lower, ≤ 0.5
- A21U C30U A36G G44A — lower, ≤ 0.5
- C22A C30U A69C — lower, ≤ 0.5
- A21U C30A U32A U35G G67A — lower, ≤ 0.5
- C22A G25A — higher, 0.992
- A21U G23C A36U — lower, ≤ 0.5
- C22A C33U U54G — lower, ≤ 0.5
- A21U A43U C49G — lower, ≤ 0.5
- A21U U32C A36G A37U U53G — lower, ≤ 0.5
- A21U C27G A36U G39C — lower, ≤ 0.5
- C22A C55A A57U — lower, ≤ 0.5
- A21U A45U G50C U64G — lower, ≤ 0.5
- A21U C24U A37C — lower, 0.683
- A21U G67C A69U — lower, ≤ 0.5
- A21G G23A C27U — lower, 0.75
- C22A G51C C66U — lower, ≤ 0.5
- C22A A45C C66A — lower, ≤ 0.5
- C22A A45C C66G — lower, 0.691
- A21U U59A — lower, 0.587
- A21U C29A U35A A43U C62U G68C — lower, ≤ 0.5
- C22A C30U U35C — lower, ≤ 0.5
- A21G G56C C62A — lower, ≤ 0.5
- C22A C24G A36G G39C C55U — lower, ≤ 0.5
- C22A C31G — lower, 0.749
- C22A C31U — higher, 1.07
- A21U A36G A43U — lower, 0.729
- C22A U28G G58C — lower, ≤ 0.5
- A21U C55A — lower, ≤ 0.5
- C22A A43U C60A A65G — lower, 0.683
- A21U C22U G48C A65G — lower, ≤ 0.5
- A21U U26C C60U — lower, ≤ 0.5
- A21G C62G — higher, 1.02
- C22A A69U A70C — lower, 0.685
- A21U C30U A40C U59C C62U G67U — lower, 0.554
- C22A C62A — lower, 0.785
- A21G U53A — lower, 0.651
- C22A G23C — lower, 0.535
- A21U U47G U59A — lower, ≤ 0.5
- A21G G23C C31U C34G A43G A45C A57U — lower, 0.574
- A21G G23A A57C A65C A70C — lower, ≤ 0.5
- C22A G50C A70G — lower, ≤ 0.5
- A21U G25A C62A — lower, ≤ 0.5
- C22A C31A U53C A57C — lower, ≤ 0.5
- A21G G23C C31U C34G A43G A45C G67C — lower, ≤ 0.5
- A21U C33G A70U — lower, ≤ 0.5
- C22A C24U A36U — lower, ≤ 0.5
- A21U U26C A45G — lower, ≤ 0.5
- C22A G25A G44A — lower, 0.65
- A21G U32G — lower, 0.576
- A21G U32A — lower, 0.661
- C22A A37U G44A A70G — lower, ≤ 0.5
- C22A C24A U54A — lower, ≤ 0.5
- A21U C31A G39C C62G — lower, ≤ 0.5
- C22A G25A A65U — lower, 0.684
- A21U A36G C49A G63A — lower, ≤ 0.5
- C22A A37C A65G — lower, 0.691
- A21U C33A — lower, 0.578
- A21U G38C G44C C62A — lower, ≤ 0.5
- A21U A36G C49A — lower, ≤ 0.5
- C22A G51C G68C — lower, ≤ 0.5
- A21U A65G A70C — lower, 0.56
- C22A A69C — higher, 0.874
- C22A A57G — higher, 0.916
- A21G G50C G52C — lower, ≤ 0.5
- A21U G52A G58A — lower, ≤ 0.5
- C22A A69C A70G — lower, 0.638
- C22A C29A A43U — lower, ≤ 0.5
- A21U G67A — lower, 0.818
- C22A C27G U28A C30A C34G G48C — lower, ≤ 0.5
- A21U G39A C66U — lower, 0.55
- A21U C31G A42G U53A G68A — lower, ≤ 0.5
- A21U A36C C49A C62U A65U — lower, ≤ 0.5
- A21U C27A G41C G44A C55U C62G — lower, 0.648
- C22A C46A A65U — lower, 0.687
- A21G U26A C34U G50C C62U — lower, ≤ 0.5
- C22A C24G A45C — lower, 0.564
- A21G G39C A69C — lower, 0.536
- A21G U32A U47A — lower, 0.556
- A21U C22U G51C G52A U59G — lower, ≤ 0.5
- A21G U35C A65U — lower, ≤ 0.5
- C22A C27G G41A — lower, 0.614
- A21U A43C C62U A65U — lower, ≤ 0.5
- A21U C31G A45C — lower, ≤ 0.5
- A21U C30U A65G C66G — lower, 0.638
- C22A G23C C27U — lower, ≤ 0.5
- A21G U26C A40U C49U — lower, ≤ 0.5
- C22A C33U — lower, 0.604
- C22A G23C C49G C60U — lower, ≤ 0.5
- A21U A43U — higher, 0.901
- C22A C24A U26C C66U — lower, ≤ 0.5
- A21U C31A C34A G39C C61A — lower, ≤ 0.5
- C22A A43C G56A — lower, 0.853
- A21G G56C A65G — lower, 0.583
- C22A C29G C33U A70C — lower, ≤ 0.5
- A21U A36G — lower, 0.804
- A21U A36C — lower, ≤ 0.5
- C22A C34G A36G G48C — lower, ≤ 0.5
- A21U C61U — lower, 0.709
- C22A C24U — lower, 0.74
- C22A A42U G44A C62U — lower, ≤ 0.5
- A21U U32C A36G A37U — lower, ≤ 0.5
- C22A C30U C31G — lower, 0.551
- A21U C33G A42G G44A — lower, 0.541
- C22A G23A C33U C34G C60G G67A — lower, ≤ 0.5
- C22A G48C G51A C55A C66A — lower, ≤ 0.5
- A21G G44C G63C — lower, ≤ 0.5
- C22A U35A — lower, 0.603
- A21U C33G A42G G44A C61U C66U — lower, ≤ 0.5
- C22A C27G A36G — lower, ≤ 0.5
- A21U C46U C49U U54A — lower, ≤ 0.5
- A21G G39C C46G — lower, 0.627
- A21G G41A — higher, 0.995
- A21U G52A A65U — lower, ≤ 0.5
- C22A G23A A37G A69U — lower, ≤ 0.5
- A21U C29G — lower, 0.561
- A21U C29U — lower, 0.588
- A21U A40U A45U — lower, 0.625
- C22A C29U C60A C66U — lower, ≤ 0.5
- C22A C27A G52C G63A — lower, ≤ 0.5
- A21U C22A G38C U54G C60A — lower, 0.846
- A21G G41A C60U — lower, 0.574
- A21G G39A U54C A70C — lower, ≤ 0.5
- A21G U59A U64A — lower, ≤ 0.5
- A21U A42G — lower, 0.583
- A21U A42U — lower, 0.792
- A21U C22U U59C — lower, ≤ 0.5
- A21U A69C — lower, 0.827
- A21U C22U U32A G52C — lower, ≤ 0.5
- A21G G48C C66U G67C A70G — lower, ≤ 0.5
- A21U U28A U35G G58A C62G — lower, ≤ 0.5
- A21U U54G — lower, ≤ 0.5
- C22A C24G A36G G39C C55U C66U — lower, 0.513
- C22A G48A G51A — lower, 0.582
- A21U G52C A57G C61U — lower, ≤ 0.5
- A21U U53C U54G — lower, ≤ 0.5
- A21U G25A C60U G68U — lower, ≤ 0.5
- C22A G67U — lower, 0.774
- A21U C55G C60A C61G C66G — lower, ≤ 0.5
- C22A C27U G56A A57C — lower, ≤ 0.5
- A21U A42C C62G — lower, ≤ 0.5
- C22A A57G C60A — lower, ≤ 0.5
- A21U A43G C62A — lower, ≤ 0.5
- A21U U26G G44A — lower, 0.511
- A21U C30U A42C C55U — lower, ≤ 0.5
- C22A A43C — lower, 0.694
- C22A A43G — lower, 0.809
- C22A A45U G63A — lower, 0.558
- A21U C27U C34A — lower, 0.774
- A21U U53C A57C — lower, 0.619
- A21U C30G U32C — lower, ≤ 0.5
- A21G G56A G67A — lower, 0.654
- A21U C30U C46U A69U — lower, ≤ 0.5
- A21G G58C — higher, 1.01
- A21G G44C — higher, 0.963
- C22A G23C C49G — lower, ≤ 0.5
